Laboratory results from ChEMBL document CHEMBL2440059, “Antiproliferative, antiandrogenic and cytotoxic effects of novel caffeic acid derivatives in LNCaP human androgen-dependent prostate cancer cells” (Bioorg Med Chem, 2013).
Activity calls are given as the source filed them. The calls are words filed in the database; no cut-off is given here.

How the values were obtained:
[1] = tested on: Radical scavenging activity; test: Antioxidant activity assessed as DPPH radical scavenging activity after 30 mins by spectrophotometry; assay type: functional
Summary of the method: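 Ethanolic DPPH ([…], stock) was mixed 1:1 with increasing concentrations of compound in ethanol and held in the dark 30 min at room temperature. Absorbance was read at 520 nm, with control OD accepted within 0.350–0.360. Activity was taken as % inhibition of absorbance and IC50 came from a variable-slope sigmoidal fit. Triplicates, two independent experiments.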

[2] = tested on: LNCaP; test: Antiproliferative activity against human LNCAP cells after 72 hrs in presence of DHT; assay type: functional, cell-based
Summary of the method: (§1)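 LNCaP cells (fewer than 18 passages) were seeded at 25 × 10³ cells/well on electrode-microarray plates in phenol red-free medium with 10% stripped FBS. After 24 h they were exposed to compounds with or without 0.1 nM DHT, in 0.2% final DMSO. Proliferation was tracked as impedance in real time over 72 h. Duplicates, three experiments; doubling time was derived from the growth rate.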

[3] = tested on: LNCaP; test: Cytotoxicity against human LNCAP cells assessed as reduction in cell viability after 24 hrs by WST-1 assay
[4] = tested on: LNCaP; test: Cytotoxicity against human LNCAP cells assessed as reduction in cell viability at 100 uM after 24 hrs by WST-1 assay; assay type: functional
Summary of the method: (§2)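 LNCaP cells were acclimatised 24 h in complete medium, after which the medium was refreshed. Compounds were added from DMSO (0.1% final, 0.1% DMSO controls) over 0.1–100 μM for a 24 h exposure. Quadruplicate wells, three experiments. IC50 came from a variable-slope sigmoidal concentration–response fit.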

[5] = tested on: LNCaP; test: Cytotoxicity against human LNCAP cells at 1 uM after 24 hrs by WST-1 assay; assay type: functional, cell-based; summary of the method: as §2
[6] = tested on: LNCaP; test: Reduction of androgen receptor protein expression in human LNCAP cell cytoplasm at > 10 uM after 24 hrs by chemoluminescence assay in presence of DHT; assay type: functional, cell-based
Summary of the method: (§3)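 Near-confluent LNCaP cells were switched to steroid-free medium for 24 h, then exposed 24 h to compounds with or without 10 nM DHT. Nuclear and cytoplasmic fractions were extracted and assayed by BCA. Protein (40 μg) was run on SDS-PAGE, blotted to PVDF, and probed overnight at 4 °C with anti-AR, then with an HRP anti-rabbit secondary. Duplicates, three experiments.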

[7] = tested on: LNCaP; test: Induction of androgen receptor protein expression in human LNCAP cell nucleus at 1 to 30 uM after 24 hrs by chemoluminescence assay in presence of DHT relative to control; assay type: functional; summary of the method: as §3
[8] = tested on: LNCaP; test: Antiandrogenic activity in human LNCAP cells assessed as reduction in DHT-stimulated PSA release after 24 hrs by ELISA
[9] = tested on: LNCaP; test: Induction of androgen receptor protein expression in human LNCAP cell nucleus at 1 to 30 uM after 24 hrs by chemoluminescence assay in presence of DHT relative to cytoplasm; assay type: functional; summary of the method: as §3
[10] = tested on: LNCaP; test: Induction of androgen receptor protein expression in human LNCAP cell nucleus at > 10 uM after 24 hrs by chemoluminescence assay in presence of DHT; assay type: functional, cell-based; summary of the method: as §3
[11] = tested on: LNCaP; test: Antiproliferative activity against human LNCAP cells at 0.3 uM after 72 hrs in presence of DHT; assay type: functional, cell-based; summary of the method: as §1
[12] = tested on: LNCaP; test: Antiproliferative activity against human LNCAP cells at 10 uM after 72 hrs in presence of DHT; assay type: functional, cell-based; summary of the method: as §1
[13] = tested on: LNCaP; test: Antiproliferative activity against human LNCAP cells at 1 to 10 uM after 72 hrs in presence of DHT; assay type: functional, cell-based; summary of the method: as §1
[14] = tested on: PC-3; test: Antiproliferative activity against human PC3 cells after 72 hrs by trypan blue assay; assay type: cell-based; details: PC-3, 72 h

Row | SMILES | IC50 [1] | Activity [2] | IC50 [3] | inhibition at 100 µM [4] | further results
1 | Cc1ccc(CCOC(=O)/C=C/c2ccc(O)c(O)c2)cc1 | 11.3 µM | Dose-dependent effect | 14 µM | > 80% | –
2 | O=C(O)/C=C/c1ccc(O)c(O)c1 [CAFFEIC ACID] | 15.3 µM | – | > 100 µM | – | Activity [5]: inactive
3 | O=C(/C=C/c1ccc(O)c(O)c1)OCCc1ccc(F)cc1 | 12.8 µM | Dose-dependent effect | 20.8 µM | > 80% | –
4 | CCCOC(=O)/C=C/c1ccc(O)c(O)c1 | 14.2 µM | Dose-dependent effect | 60.7 µM | – | –
5 | O=C(/C=C/c1ccc(O)c(O)c1)NCCc1ccccc1 [CAFFEIC ACID PHENETHYL AMIDE] | 13.8 µM | Dose-dependent effect | > 100 µM | – | –
6 | O=C(/C=C/c1ccc(O)c(O)c1)OCCC1CCCCC1 | 15.1 µM | Dose-dependent effect | 6.8 µM | > 95% | Activity [6]: Active; fold change (FC) [7]: 5; IC50 [8]: 2 µM; fold change (FC) [9]: 5; Activity [10]: Active; Activity [11]: Active; Activity [12]: Active
7 | O=C(/C=C/c1ccc(O)c(O)c1)OCC(c1ccccc1)c1ccccc1 | 18.5 µM | Dose-dependent effect | 20.8 µM | > 80% | Activity [12]: Active
8 | C=C(C)CCOC(=O)/C=C/c1ccc(O)c(O)c1 | 9.5 µM | – | 20.6 µM | > 80% | Activity [13]: inactive
9 | CCCCOC(=O)/C=C/c1ccc(O)c(O)c1 [BUTYL CAFFEATE] | 12.6 µM | – | 45.4 µM | – | –
10 | COc1ccc(CCOC(=O)/C=C/c2ccc(O)c(O)c2)cc1 | 17.4 µM | – | 47.3 µM | – | Activity [13]: inactive
11 | O=C(/C=C/c1ccc(O)c(O)c1)OCc1ccccc1 [BENZYL CAFFEATE] | 15.3 µM | Dose-dependent effect | 45.6 µM | – | –
12 | O=C(/C=C/c1ccc(O)c(O)c1)OCCc1cccc2ccccc12 | 13.2 µM | Dose-dependent effect | 9.3 µM | > 80% | Activity [12]: Active
13 | O=C(/C=C/c1ccc(O)c(O)c1)OCCCc1ccccc1 | 11.9 µM | Dose-dependent effect | 26.6 µM | > 80% | –
14 | O=C(/C=C/c1ccc(O)c(O)c1)OCCc1ccccc1 [CAFFEIC ACID PHENETHYL ESTER] | 16.5 µM | Dose-dependent effect | 33.7 µM | – | IC50 [14]: 51.4 µM; Activity [6]: Active; fold change (FC) [7]: 5; IC50 [8]: 6.2 µM; fold change (FC) [9]: 5; Activity [10]: Active; Activity [11]: Active
15 | CCOC(=O)/C=C/c1ccc(O)c(O)c1 [ETHYL CAFFEATE] | 13.3 µM | – | > 100 µM | – | Activity [13]: inactive
16 | CC(C)OC(=O)/C=C/c1ccc(O)c(O)c1 | 13 µM | – | 51.9 µM | – | –
17 | O=C(/C=C/c1ccc(O)c(O)c1)Oc1ccccc1 | 12.5 µM | Dose-dependent effect | 65.9 µM | – | –
18 | CC(C)CCOC(=O)/C=C/c1ccc(O)c(O)c1 | 23.8 µM | – | 45.4 µM | – | –
19 | COC(=O)/C=C/c1ccc(O)c(O)c1 [METHYLCAFFEATE] | 21.3 µM | – | > 100 µM | – | Activity [13]: inactive
